Measurements: ChEMBL document CHEMBL4673272, “Discovery of cyclic sulfonamide derivatives as potent inhibitors of SARS-CoV-2” (Bioorg Med Chem Lett, 2021)

How the values were obtained:
[1] = Cytotoxicity against African green monkey Vero cells infected with SARS-CoV-2 betaCoV/KOR/KCDC03/2020 assessed as reduction in cell viability measured after 72 hrs by CellTiter-Glo Luminescent Cell Viability Assay; assay type: cell-based; details: chlorocebus sabaeus
[2] = test system: SARS-CoV-2; test: Antiviral activity against SARS-CoV-2 betaCoV/KOR/KCDC03/2020 infected in African green monkey Vero cells assessed as inhibition of virus-induced cytopathic effect measured after 24 hrs by immunofluorescence assay; assay type: functional, organism-based; details: Severe acute respiratory syndrome coronavirus 2, betaCoV/KOR/KCDC03/2020, Vero
[3] = Selectivity index, ratio of CC50 for African green monkey Vero cells infected with SARS-CoV-2 betaCoV/KOR/KCDC03/2020 to IC50 for SARS-CoV-2 betaCoV/KOR/KCDC03/2020
[4] = test system: L929; test: Cytotoxicity against mouse L929 cells; assay type: cell-based
Outline: (§1)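 Cell-line panel used for cytotoxicity: Vero, African green monkey kidney; HFL-1, human embryonic lung; L929 (NCTC clone 929), mouse fibroblast; NIH 3T3, mouse embryonic fibroblast; CHO-K1, Chinese hamster ovary. Values given in μM.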

[5] = test system: NIH3T3; test: Cytotoxicity against mouse NIH/3T3 cells; assay type: cell-based; outline: as §1
[6] = Clearance in rat at 5 mg/kg, iv or 10 mg/kg, po; assay type: ADME, organism-based; details: in vivo
Outline: (§2)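 Rats, n = 3, were dosed at 5 mg/kg IV and 10 mg/kg PO. Cmax, T1/2, clearance and oral bioavailability (F) were derived from these two dosing routes.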

[7] = test system: HFL1; test: Cytotoxicity against human HFL-1 cells; assay type: cell-based; outline: as §1
[8] = Metabolic stability in monkey microsomes assessed as parent compound remaining incubated for 30 mins; assay type: ADME, Macaca mulatta, Microsome; details: rhesus monkey, read-out: Stabilty
[9] = test system: CHO-K1; test: Cytotoxicity against CHO-K1 cells; assay type: cell-based, Cricetulus griseus; details: chinese hamster; outline: as §1
[10] = Half life in rat at 5 mg/kg, iv or 10 mg/kg, po; assay type: ADME, organism-based; details: in vivo; outline: as §2
[11] = Oral bioavailability in rat at 10 mg/kg; assay type: ADME, organism-based; details: in vivo; outline: as §2
[12] = target: hERG (KCNH2) (Homo sapiens, UniProt Q12809); test: Inhibition of human ERG at 10 uM relative to control
[13] = Metabolic stability in human microsomes assessed as parent compound remaining incubated for 30 mins; assay type: ADME, Microsome; details: read-out: Stabilty
[14] = Cmax in rat at 5 mg/kg, iv or 10 mg/kg, po; assay type: ADME, organism-based; design: dose 10 mg/kg; details: in vivo; outline: as §2
[15] = test system: Vero; test: Cytotoxicity against African green monkey Vero cells; assay type: cell-based; details: chlorocebus sabaeus; outline: as §1

hERG (KCNH2), sequence (Q12809 whole entry): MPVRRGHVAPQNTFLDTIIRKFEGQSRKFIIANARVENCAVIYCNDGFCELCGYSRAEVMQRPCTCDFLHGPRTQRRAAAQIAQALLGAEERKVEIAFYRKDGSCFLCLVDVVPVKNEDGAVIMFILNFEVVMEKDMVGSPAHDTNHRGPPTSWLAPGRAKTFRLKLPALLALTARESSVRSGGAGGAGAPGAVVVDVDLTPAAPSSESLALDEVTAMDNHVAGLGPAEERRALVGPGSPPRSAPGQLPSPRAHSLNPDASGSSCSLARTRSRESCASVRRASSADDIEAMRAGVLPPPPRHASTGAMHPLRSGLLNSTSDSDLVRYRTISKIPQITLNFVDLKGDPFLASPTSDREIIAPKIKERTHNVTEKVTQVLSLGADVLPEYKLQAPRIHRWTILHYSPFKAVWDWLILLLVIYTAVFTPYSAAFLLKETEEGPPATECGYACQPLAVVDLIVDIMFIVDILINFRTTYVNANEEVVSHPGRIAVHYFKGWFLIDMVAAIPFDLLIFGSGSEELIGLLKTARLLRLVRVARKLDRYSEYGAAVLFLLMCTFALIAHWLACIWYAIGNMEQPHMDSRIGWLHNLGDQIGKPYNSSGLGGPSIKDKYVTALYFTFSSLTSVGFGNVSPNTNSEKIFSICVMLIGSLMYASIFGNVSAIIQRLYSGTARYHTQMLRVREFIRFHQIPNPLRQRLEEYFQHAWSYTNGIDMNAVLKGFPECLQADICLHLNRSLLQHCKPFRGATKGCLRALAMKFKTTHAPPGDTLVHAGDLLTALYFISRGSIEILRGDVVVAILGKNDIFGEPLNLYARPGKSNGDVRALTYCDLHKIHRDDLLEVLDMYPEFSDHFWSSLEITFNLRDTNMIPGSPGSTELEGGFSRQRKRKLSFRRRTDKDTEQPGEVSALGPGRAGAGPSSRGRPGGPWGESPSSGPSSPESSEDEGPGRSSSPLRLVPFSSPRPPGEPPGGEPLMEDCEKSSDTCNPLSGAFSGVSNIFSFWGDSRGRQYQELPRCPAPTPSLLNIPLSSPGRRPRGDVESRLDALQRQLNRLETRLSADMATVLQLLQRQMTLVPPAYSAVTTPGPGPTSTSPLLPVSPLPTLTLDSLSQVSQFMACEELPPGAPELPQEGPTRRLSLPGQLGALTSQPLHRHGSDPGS

Structure (SMILES)	CC50 at 72 h [1]	IC50 [2]	Ratio CC50/IC50 [3]	also measured
O=C(CN1C(C(=O)c2ccc(F)cc2)=C(O)c2ccccc2S1(=O)=O)Nc1cccc(OC(F)(F)F)c1	> 25 µM	8.9 µM	2.7	–
O=C(C1=C(O)c2ccccc2S(=O)(=O)N1Cc1ccccc1)c1ccccc1	> 25 µM	> 25 µM	1	–
COc1ccc(C(=O)C2=C(O)c3ccccc3S(=O)(=O)N2CC(=O)Nc2cccc(OC(F)(F)F)c2)cc1	> 25 µM	11.6 µM	2	–
CCN(CC)CCCC(C)Nc1ccnc2cc(Cl)ccc12 (centres undefined) [CHLOROQUINE]	> 25 µM	8 µM	3.1	–
O=C(CN1C(C(=O)c2ccc(F)c(Cl)c2)=C(O)c2ccccc2S1(=O)=O)Nc1ccc(C(F)(F)F)cc1	> 25 µM	2.5 µM	11.1	–
O=C(CN1C(C(=O)c2ccc(F)cc2)=C(O)c2ccccc2S1(=O)=O)Nc1ccccc1Cl	> 25 µM	> 25 µM	1	–
N#Cc1ccc(C(=O)C2=C(O)c3ccccc3S(=O)(=O)N2CC(=O)Nc2ccc(C(F)(F)F)cc2)cc1	> 25 µM	9.3 µM	1.4	–
O=C(CN1C(C(=O)c2cccc(Cl)c2)=C(O)c2ccccc2S1(=O)=O)Nc1ccc(C(F)(F)F)cc1	> 25 µM	4.1 µM	5.8	–
CCC(CC)COC(=O)[C@H](C)N[P@](=O)(OC[C@H]1O[C@@](C#N)(c2ccc3c(N)ncnn23)[C@H](O)[C@@H]1O)Oc1ccccc1 [REMDESIVIR]	> 25 µM	7.01 µM	3.6	–
O=C(CN1C(C(=O)c2ccc(F)c(Cl)c2)=C(O)c2ccc(F)cc2S1(=O)=O)Nc1ccc(C(F)(F)F)cc1	> 25 µM	0.88 µM	30.7	Activity [4]: 31.4 µM; Activity [5]: 68 µM; CL [6]: 0.67 mL/min/kg; Activity [7]: 44.2 µM; remaining at 0.5 h [8]: 61%; Activity [9]: 10.6 µM; t1/2 [10]: 18.5 h; F [11]: 77%; inhibition at 10 µM [12]: < 1%; remaining at 0.5 h [13]: 93%; Cmax [14]: 14330 ng/mL; Activity [15]: 42.1 µM
O=C(CN1C(C(=O)c2cccc(F)c2)=C(O)c2ccccc2S1(=O)=O)Nc1cccc(OC(F)(F)F)c1	> 25 µM	10.1 µM	2.3	–
O=C(CN1C(C(=O)c2ccc(F)cc2)=C(O)c2ccccc2S1(=O)=O)Nc1ccc(C(F)(F)F)cc1	> 25 µM	5.3 µM	4.7	–
O=C(CN1C(C(=O)c2ccc(F)c(Cl)c2)=C(O)c2ccc(F)cc2S1(=O)=O)Nc1cccc(Cl)c1	> 25 µM	2.2 µM	12.1	–
CC(C)C(=O)C1=C(O)c2ccccc2S(=O)(=O)N1CC(=O)Nc1ccc(C(F)(F)F)cc1	> 25 µM	7.3 µM	3	–
N#Cc1cccc(C(=O)C2=C(O)c3ccccc3S(=O)(=O)N2CC(=O)Nc2ccc(C(F)(F)F)cc2)c1	> 25 µM	10.7 µM	1.5	–
CC(C)C(=O)C1=C(O)c2ccccc2S(=O)(=O)N1CC(=O)Nc1cccc(OC(F)(F)F)c1	> 25 µM	10.8 µM	1.9	–
O=C(CN1C(C(=O)c2ccc(Cl)cc2)=C(O)c2ccccc2S1(=O)=O)Nc1cccc(OC(F)(F)F)c1	> 25 µM	8.5 µM	2.9	–
O=C(CN1C(C(=O)c2ccc(F)c(Cl)c2)=C(O)c2ccc(F)cc2S1(=O)=O)Nc1cccc(OC(F)(F)F)c1	> 25 µM	3.1 µM	8.9	–

Structure (SMILES)	CC50 at 72 h [1]	IC50 [2]	Ratio CC50/IC50 [3]	also measured
COc1ccc(C(=O)C2=C(O)c3ccccc3S(=O)(=O)N2CC(=O)Nc2ccc(C(F)(F)F)cc2)cc1	> 25 µM	8.6 µM	2.5	–
N#Cc1ccc(C(=O)C2=C(O)c3ccccc3S(=O)(=O)N2CC(=O)c2ccc(F)c(Cl)c2)cc1	> 25 µM	> 25 µM	1	–
CNc1ccc2c(c1)S(=O)(=O)N(CC(=O)Nc1ccc(C(F)(F)F)cc1)C(C(=O)c1ccc(F)c(Cl)c1)=C2O	> 25 µM	13.8 µM	1.3	–
N#Cc1cccc(C(=O)C2=C(O)c3ccccc3S(=O)(=O)N2CC(=O)Nc2cccc(OC(F)(F)F)c2)c1	> 25 µM	14.3 µM	1.6	–
N#Cc1cccc(C(=O)C2=C(O)c3ccccc3S(=O)(=O)N2CC(=O)c2ccc(F)c(Cl)c2)c1	> 25 µM	> 25 µM	1	–
O=C(CN1C(C(=O)c2ccccc2)=C(O)c2ccccc2S1(=O)=O)Nc1cccc(OC(F)(F)F)c1	> 25 µM	11.5 µM	2.1	–
O=C(CN1C(C(=O)c2ccc(Cl)cc2)=C(O)c2ccccc2S1(=O)=O)Nc1ccc(C(F)(F)F)cc1	> 25 µM	4 µM	6	–
O=C(CN1C(C(=O)c2cccc(F)c2)=C(O)c2ccccc2S1(=O)=O)Nc1ccc(C(F)(F)F)cc1	> 25 µM	7 µM	3.2	–
O=C(CN1C(C(=O)c2cccc(Cl)c2)=C(O)c2ccccc2S1(=O)=O)Nc1cccc(OC(F)(F)F)c1	> 25 µM	11.9 µM	2.1	–
CN1CCN(c2ccc3c(c2)S(=O)(=O)N(CC(=O)Nc2ccc(C(F)(F)F)cc2)C(C(=O)c2ccc(F)c(Cl)c2)=C3O)CC1	> 25 µM	14 µM	1.6	–
O=C(/C=C/N1C(C(=O)c2ccc(F)c(Cl)c2)=C(O)c2ccccc2S1(=O)=O)Nc1cccc(OC(F)(F)F)c1	> 25 µM	6.6 µM	3.6	–
O=C(CN1C(C(=O)c2ccc(F)cc2)=C(O)c2ccccc2S1(=O)=O)Nc1ccccc1	> 25 µM	> 25 µM	1	–
CCNC(=O)CN1C(C(=O)c2ccccc2)=C(O)c2ccccc2S1(=O)=O	> 25 µM	> 25 µM	1	–
O=C(O)/C=C/N1C(C(=O)c2ccc(F)c(Cl)c2)=C(O)c2ccccc2S1(=O)=O	> 25 µM	> 25 µM	1	–
O=C(CN1C(C(=O)c2ccccc2)=C(O)c2ccccc2S1(=O)=O)NC1CCCCC1	> 25 µM	> 25 µM	1	–
O=C(CN1C(C(=O)c2ccc(F)cc2)=C(O)c2ccccc2S1(=O)=O)Nc1cccc(F)c1	> 25 µM	15.3 µM	–	–
O=C(CN1C(C(=O)c2ccc(F)c(Cl)c2)=C(O)c2ccccc2S1(=O)=O)Nc1cccc(OC(F)(F)F)c1	> 25 µM	9.2 µM	2.8	–
N#Cc1ccc(C(=O)C2=C(O)c3ccccc3S(=O)(=O)N2CC(=O)Nc2cccc(OC(F)(F)F)c2)cc1	> 25 µM	14.3 µM	1.6	–
